# High-throughput results as filed in PubChem.
# An excerpt weighted towards active compounds, which were near 4.8% of everything screened.
# ATG4B inhibitor – ATG4B protease inhibitors, primary screen, biochemical, fluorescence, uHTS; ATG4B cleavage of LC3-PLA2, NBD-HPC fluorescence, 1 h; inhibition, % at 8.33 µM; AID 504462, 2011; hit rate 0.51% among 340,000; in the data active = inhibition above about 40%
# Target sequence (Q9Y4P1 whole entry, looked up): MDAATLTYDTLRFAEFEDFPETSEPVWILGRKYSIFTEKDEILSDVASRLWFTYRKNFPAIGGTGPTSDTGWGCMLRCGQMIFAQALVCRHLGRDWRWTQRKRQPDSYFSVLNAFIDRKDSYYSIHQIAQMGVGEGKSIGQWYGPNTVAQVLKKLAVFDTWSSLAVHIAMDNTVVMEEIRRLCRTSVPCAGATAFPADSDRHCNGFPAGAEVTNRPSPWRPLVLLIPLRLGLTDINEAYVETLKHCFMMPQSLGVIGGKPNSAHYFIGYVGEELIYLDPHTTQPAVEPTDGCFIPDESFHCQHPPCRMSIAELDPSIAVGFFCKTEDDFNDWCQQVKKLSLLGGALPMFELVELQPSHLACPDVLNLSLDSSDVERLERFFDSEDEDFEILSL
# Calb FLC – C. albicans growth inhibition with fluconazole, primary screen, CaCi-2 strain, Alamar Blue fluorescence | C. albicans CaCi-2 (fluconazole-resistant clinical isolate) + fluconazole, 48 h | growth inhibition, % (test concentration not listed) | hit rate 0.57% among 300,000 | AID 1979, 2009;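 active = growth inhibition above about 58% in most replicates, limit read from the data, passing the limit was not always enough; inconclusive = exactly half the replicates above a set limit; inactive = most replicates below a set limit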;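 note: all wells also contain fluconazole at 8 µg/ml as a sub-toxic cotreatment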
# NALP1 yeast inh – NALP1 inflammasome inhibitors in reconstituted yeast, colorimetric, S. cerevisiae, triplicate retest; S. cerevisiae NALP1/ASC/caspase-1 growth, X-gal OD620, 72 h; inhibition, % at 10 µM; hit rate 0.61% among 280,000; AID 2071, 2009; in the data active = inhibition mostly above about 24%, no sharp cut-off; inactive = mostly below about 32%
# NLRP3 yeast inh – NALP3 inflammasome inhibitors in reconstituted yeast, primary screen, luminescence, uHTS; Yeast reconstituted NLRP3/ASC/caspase-1, beta-gal luminescence, 24 h; hit rate 0.39% among 330,000; inhibition, % at 10 µM;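 active = inhibition of 50% or more; inactive = inhibition below 50%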
# UCH37 DUB inh – inhibitors of human UCH37 deubiquitinase, primary screen, biochemical, Ub-AMC cleavage, fluorescence | inhibition, % (no concentration beside the values) | hit rate 0.33% among 330,000 | purified proteasome/UCH37 | Ubiquitin carboxyl-terminal hydrolase isozyme L5 (Homo sapiens), Q9Y5K5;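 active = mean inhibition over replicate wells above about 20%, limit read from the data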
#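 Signal – fluorescence, ex 355 nm, em 460 nm · System – Proteasome-bound UCH37 · Input – 0.15 nM proteasome as dispensed · Timing – 30 min preincubation with enzyme, 25 min cleavage at room temperature · Read-out basis – percent inhibition of cleavage signal versus uninhibited and no-proteasome wells · Medium – Tris-HCl pH 7.4 with ATP-MgCl2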
# ALR inh – inhibitors of human ALR sulfhydryl oxidase, primary screen, biochemical, H2O2 detection, HRP-luminol luminescence, single point; FAD-linked sulfhydryl oxidase ALR (Homo sapiens), P55789; purified ALR, DTT oxidation; inhibition, % (concentration not given with the values); hit rate 3.8% among 290,000; AID 485317, 2010;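 active = mean replicate inhibition above about 79%, with every replicate also reaching it, limit read from the data; inconclusive = only one of the two criteria met; inactive = mean below limit and not every replicate reaching it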
# Target sequence (P55789 whole entry, looked up): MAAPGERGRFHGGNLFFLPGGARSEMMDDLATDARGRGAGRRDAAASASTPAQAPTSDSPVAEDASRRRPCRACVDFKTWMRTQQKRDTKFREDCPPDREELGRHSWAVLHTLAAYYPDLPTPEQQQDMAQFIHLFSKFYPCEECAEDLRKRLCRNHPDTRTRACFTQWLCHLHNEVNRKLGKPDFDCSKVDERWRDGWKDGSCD
# Hits are given with their value; n = inactive; u = inconclusive; x = no result given.
SMILES,ATG4B inhibitor,Calb FLC,NALP1 yeast inh,NLRP3 yeast inh,UCH37 DUB inh,ALR inh
Clc1cccc(-c2ccc(C=Nn3cnnc3)o2)c1,x,x,x,x,n,x
O=c1cnnc(NN=Cc2cccs2)[nH]1,x,x,x,x,n,x
COC(=O)c1ccc(/C=C(\C#N)C(=O)NC(C)c2ccccc2)cc1 (configuration not stated),n,n,n,n,n,87
O=C(CSc1nc2ccc(Cl)cc2[nH]1)Nc1ccc2[nH]c(=O)[nH]c2c1,n,x,x,n,n,98
CCOC(=O)c1ccc2c(c1)[nH]c(=S)n2CC,n,n,n,n,n,83
CC(=NNC(=O)c1cc(-c2ccccc2)nc2c(Cl)cccc12)c1cccnc1,x,x,x,x,n,x
O=C(N/N=C/c1ccc(Cl)cc1)C(=O)N1CCCCCC1,n,n,25,n,x,n
CC(C)c1ccc(C=NNC(=O)c2nnn(-c3nonc3N)c2CN2CCOCC2)cc1,x,x,x,x,n,x
COCCNC(=S)NN=Cc1ccc(OCc2ccc(C(=O)OC)cc2)c(OC)c1,x,x,x,x,n,x
COc1cc(CNc2ncc(-c3ccc(Cl)cc3)n2C)cc(OC)c1OC,n,n,n,n,n,95
COc1cc(/C(C)=N/NC(=O)CSc2nc3ccccc3[nH]2)ccc1O,n,n,n,n,x,99
Cc1cc(NCCCN2CCOCC2)n2nc(C)c(-c3ccc(F)cc3)c2n1,n,n,n,n,n,98.0
O=C(NN=Cc1ccco1)c1cc(-c2cccs2)[nH]n1,x,x,x,x,n,x
Cc1[nH]c2ccccc2c1C(=O)CCl,n,96,n,x,n,x
Cc1ccc(NC(NC(=O)c2cccnc2)C(Cl)(Cl)Cl)cc1 (configuration not stated),n,n,n,n,n,99
O=C1[C@H](Cc2ccccc2)NCC=CC[C@@H](c2ccc(Cl)cc2)N1Cc1ccc(Cl)cc1,n,x,x,x,n,x
COc1ccc(C)cc1-n1c(-c2ccncc2)n[nH]c1=S,n,n,n,n,n,n
COC(=O)CCS(=O)(=O)c1nc(-c2ccccc2)cc(C(F)(F)F)n1,n,n,n,n,n,98
CC1(C)C(c2cccs2)=[N+]([O-])C2(CCCCCC2=NNC(N)=O)N1O (configuration not stated),x,x,x,x,n,x
COc1cc(OC)cc(C(=O)NN=C2SCC(=O)N2Cc2ccco2)c1,x,x,x,x,n,x
CCOC(=O)c1cc(-c2csc(NN=Cc3ccccc3Cl)n2)on1,x,x,x,x,n,x
COc1ccc(N2CCN(C(=O)CCCn3c(=S)[nH]c4cc5c(cc4c3=O)OCO5)CC2)cc1,n,u,n,n,n,n
CCOc1ccc(-c2nc(CCl)cs2)cc1,n,n,n,n,n,x
Cc1onc(-c2ccccc2)c1C(=O)NC(=S)NNC(=O)c1ccncc1,n,n,n,n,n,n
O=C(C1CCCN(Cc2ccc(Br)cc2)C1)N1CCCCC1 (configuration not stated),n,n,n,n,n,89.5
SMILES,ATG4B inhibitor,Calb FLC,NALP1 yeast inh,NLRP3 yeast inh,UCH37 DUB inh,ALR inh
O=C(CSc1nc2ccccc2c(=O)n1-c1ccccc1)N/N=C/C=C/c1ccccc1[N+](=O)[O-],n,n,n,n,x,n
COc1cccc(C2C(C(=O)Nc3ccccc3)=C(C)N=c3s/c(=C/c4ccc(OCC(=O)O)cc4)c(=O)n32)c1 (configuration not stated),n,n,n,n,x,97
CN(C)c1ccc(/C=N/N=C2/SC(CC(=O)O)C(=O)N2c2ccc(O)cc2)cc1 (configuration not stated),n,n,n,n,x,97.3
O=C(O)/C=C/C(=O)Nc1ccc(O)cc1,n,n,n,n,n,98
CCOC(=O)C(C#N)=NNc1c(S(=O)(=O)Cc2ccco2)csc1C(=O)OC,x,x,x,x,n,x
Cc1oc(N=Cc2cccc3ccccc23)c(C#N)c1C,x,x,x,x,n,x
CCN1C(=O)/C(=C\c2nc3ccccc3c(=O)n2-c2ccccc2)c2ccccc21,n,n,n,n,n,n
NS(=O)(=O)c1ccc(CCNC(=O)CSc2ccc3ccccc3c2)cc1,n,n,n,n,n,99
CCCN1C(=O)CC(=O)N=C1SCC(=O)Nc1ccccc1F,n,x,x,n,x,99.1
Cc1ccc(Nc2c(-c3ccccc3O)nc3ncccn23)cc1,n,n,n,n,n,98
CCN(CC)c1ccc(N=Cc2ccc([N+](=O)[O-])o2)cc1,n,91,76,n,n,x
CCN(CC)C(=N)C(C#N)=NNc1ccccc1,x,x,x,x,n,x
Cc1ccc(NN=C2CCCNC2=O)cc1,x,x,x,x,n,x
CCCCNC(=O)c1onc(CSc2ccc(C)c(C)c2)c1C(=O)O,n,n,n,n,n,98
CC(C)c1ccc(S(=O)(=O)N2CCN(CC(=O)Nc3ccc(Cl)cc3F)CC2)cc1,n,x,x,n,n,n
CN(C)C=Nc1nc2nccc(-c3cccs3)n2n1,x,x,x,x,n,x
CC(=O)ON=Cc1c(N2CCOCC2)n(C)c2ccccc12,x,x,x,x,n,x
Cc1cccc(-n2c(-c3ccncc3)n[nH]c2=S)c1,n,n,n,n,n,91.5
CC(=NNC(=O)CCC(=O)Nc1ccccc1)c1cccs1,x,x,x,x,n,x
c1ccc(CNc2ncnc3sc4c(c23)CCCC4)nc1,n,n,n,n,x,96
C/C(=N\Nc1cc(N2CCOCC2)ncn1)c1ccc(O)cc1,n,n,n,n,x,97
Cc1ccc(Oc2ccc(C(=O)NC3CCSC3=O)cn2)cc1 (configuration not stated),n,n,n,n,n,99
COc1ccc(NS(=O)(=O)c2cccc(C(=O)NN=C(C)c3cccnc3)c2)cc1,x,x,x,x,n,x
COc1cc(C=NNC(=O)CCC(=O)Nc2ccc(F)cc2)ccc1O,x,x,x,x,n,x
CCOc1ccc(NC2CCN(C(C)=O)CC2)cc1,n,n,n,n,n,90.9
SMILES,ATG4B inhibitor,Calb FLC,NALP1 yeast inh,NLRP3 yeast inh,UCH37 DUB inh,ALR inh
Cc1ccc(C(=O)Nc2ccc(C(=O)NN=Cc3ccccn3)cc2)cc1,x,x,x,x,n,x
Cc1ccc(-n2c(-c3nn(C)c(C)c3Cl)n[nH]c2=S)cc1,n,n,n,n,n,86
C=C(C)CNC(=S)N/N=C1\CCCCc2ccccc21,n,93,n,n,x,n
Cc1nc(NC(=O)c2ccccc2)sc1Cc1ccc2c(c1)OCO2,n,n,n,n,n,n
Cc1ccc2cc3cc(C(=O)NCCCN4CCc5ccccc5C4)oc3nc2c1,n,n,46,n,n,n
COCCN1CC(=O)N2C(c3cccc(OC)c3)c3[nH]c4ccccc4c3C[C@H]2C1=O (some centres not stated),n,n,n,n,n,99.0
